# Screening data: PubChem BioAssay, several laboratories
# PfG6PD inh: PfG6PD enzyme inhibitors, primary screen, biochemical, fluorescence intensity, uHTS. actives 0.78% (n = 350,000). glucose-6-phosphate dehydrogenase-6-phosphogluconolactonase (Plasmodium falciparum 3D7). PfGluPho enzyme, NADPH resazurin-diaphorase fluorescence. inhibition, % at 20 µM;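 active = inhibition reaching at least a set limit at 20 µM in the primary screen, cut at about 59% in these data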;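 note: 0% = DMSO wells with substrate and 100% = DMSO wells lacking glucose-6-phosphate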
# HKDC1 inhibitor: HKDC1 hexokinase inhibitors, primary screen, biochemical, fluorescence, uHTS | AID 493160, 2011 | Q2TB90 | inhibition, % at 20 µM | actives 0.16% (n = 340,000) | recombinant HKDC1, G6PDH/diaphorase resazurin coupled fluorescence;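 active = inhibition above about 35% when tested at 20 µM, limit read from the data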;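 note: plate controls were DMSO wells with enzyme for no effect and DMSO wells lacking enzyme for full effect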
#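 Test system: Recombinant HKDC1 (HK5) hexokinase enzyme, produced in-house | Input: HKDC1 at 5 µg/mL | Buffer or medium: Tris pH 8.0 buffer with MgCl2, Tween-20, BSA, BME | Schedule: 90 min reaction incubation at room temperature, dark | Technique: Resazurin-to-resorufin fluorescence via G6PDH and diaphorase coupling, 525/613 nm | Controls: DMSO wells with and without enzyme mix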
# M18AAP inhibitor: PfM18AAP inhibitors, malaria aminopeptidase, primary screen, biochemical, QFRET, recombinant enzyme. M18 aspartyl aminopeptidase (Plasmodium falciparum 3D7). H-Glu-NHMec fluorogenic cleavage. inhibition, % at 7.35 µM. actives 1.2% (n = 290,000). AID 1822, 2009;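 active = inhibition above the campaign mean inhibition over all tested compounds plus 3 SD, cut at about 28% in these data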;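 note: 0% = plate median of test compound wells and 100% = 2 mM ZnCl2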
# Neddyl block: inhibitors of cullin neddylation, primary screen, biochemical, TR-FRET, uHTS, NAE and Ubc12; AID 651699, 2012; inhibition, % at 25 µM; actives 0.58% (n = 360,000); in the data active = inhibition above about 36%
# Target sequence (P61081 whole entry, looked up): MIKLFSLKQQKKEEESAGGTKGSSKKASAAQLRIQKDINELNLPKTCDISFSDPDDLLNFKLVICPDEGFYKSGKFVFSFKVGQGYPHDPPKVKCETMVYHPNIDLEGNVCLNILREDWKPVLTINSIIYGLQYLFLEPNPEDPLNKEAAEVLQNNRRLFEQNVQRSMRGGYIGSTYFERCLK
# Target sequence (Q13564 whole entry, looked up): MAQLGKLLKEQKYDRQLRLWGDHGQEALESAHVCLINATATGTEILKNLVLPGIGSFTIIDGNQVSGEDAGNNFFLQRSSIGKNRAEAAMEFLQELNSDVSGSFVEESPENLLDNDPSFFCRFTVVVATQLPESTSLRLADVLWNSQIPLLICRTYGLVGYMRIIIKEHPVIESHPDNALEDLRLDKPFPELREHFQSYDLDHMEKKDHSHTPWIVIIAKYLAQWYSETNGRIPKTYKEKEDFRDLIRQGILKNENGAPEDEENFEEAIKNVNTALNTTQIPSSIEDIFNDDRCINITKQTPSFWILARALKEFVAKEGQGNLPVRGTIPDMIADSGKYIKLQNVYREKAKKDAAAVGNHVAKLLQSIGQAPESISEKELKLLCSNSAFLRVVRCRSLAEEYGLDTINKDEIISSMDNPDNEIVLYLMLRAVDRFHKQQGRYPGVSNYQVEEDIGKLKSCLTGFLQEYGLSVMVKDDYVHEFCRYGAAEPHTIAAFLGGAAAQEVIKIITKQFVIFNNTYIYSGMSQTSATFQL
# PfGluPho conf: PfG6PD inhibitors, hit retest, confirmation, biochemical, fluorescence intensity, single concentration; actives 34% (n = 2,400); recombinant PfGluPho, NADPH-diaphorase-resazurin fluorescence; inhibition, % at 20 µM; shares compounds with PfG6PD inh;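 active = inhibition of at least 50% at 20 µM in any single replicate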;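 note: 0% = DMSO with substrate and 100% = DMSO lacking glucose-6-phosphate substrate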
# Diaphorase 10uM: diaphorase inhibitors and chemical oxidizers, confirmation, counter-screen for P. falciparum G6PD inhibitor project, biochemical, fluorescence intensity, 10 µM NADPH. shares compounds with PfG6PD inh. inhibition, % at 20 µM. diaphorase-coupled resazurin reduction, NADPH 10 uM. actives 39% (n = 820). AID 504862, 2011;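 active = average inhibition reaching 50% or more with the compound at 20 µM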;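 note: resorufin red fluorescence formed as diaphorase reduces resazurin using NADPH; 0% = DMSO with enzyme and 100% = DMSO without enzyme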
# Diaph ctr 30uM: diaphorase inhibitors and chemical oxidizers, confirmation, counter-screen for P. falciparum G6PD inhibitor project, biochemical, fluorescence intensity, 30 µM NADPH | shares compounds with PfG6PD inh | Diaphorase/resazurin coupled assay, resorufin fluorescence | inhibition, % at 20 µM | actives 29% (n = 820) | AID 504863, 2011;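 active = inhibition averaging 50% or more, tested at 20 µM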;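 note: 0% = DMSO with enzyme and 100% = DMSO wells lacking diaphorase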
# Active calls of the source: *; i = inactive; · = not tested or not shown. The list is not random: actives were taken first. Their share in the collection is about 2.2%.
SMILES,PfG6PD inh,HKDC1 inhibitor,M18AAP inhibitor,Neddyl block,PfGluPho conf,others
O=C(NC1CCCC1)c1cc2c(ccc3ccccc32)o1,72*,0,0,20,20,
Cc1ccccc1-c1ccc(C(=O)Nc2cccc(F)c2)o1,69*,2,-1,-16,-3,
Nc1cc(=O)[nH]c(=S)n1-c1ccccc1,-15,-3,-20,8,·,
COc1ccccc1N1CSC2=C(C#N)C(c3ccc(SC)cc3)CC(=O)N2C1 (stereo not given),67*,32,30*,-46,52*,Diaphorase 10uM=-6;Diaph ctr 30uM=-4
CCOc1cc(CNc2ccc(N3CCCC3)cc2)cc(Cl)c1OC,84*,2,10,-1,63*,Diaphorase 10uM=-4;Diaph ctr 30uM=-5
COc1ccc(C(=O)ON=C2C=C(C)C(=O)C(C)=C2)cc1,76*,-2,1,-26,52*,Diaphorase 10uM=13;Diaph ctr 30uM=15
COc1ccccc1-n1c(=S)[nH]c2c(sc(=S)n2-c2ccccc2)c1=O,63*,-6,2,-6,12,
CSc1ccc(/C=C/C(=O)N2CCN(c3ccccn3)CC2)cc1,6,-1,24,6,·,
O=C(NCc1ccccc1)N1CCNCC1,-15,-3,0,-14,·,
COC(=O)c1c(-c2cccnc2)csc1NC(=O)c1cc(C)on1,62*,1,18,15,16,
CCc1cc(-c2n[nH]c(C)c2-c2nc(C)cs2)c(O)cc1OC,69*,-4,7,2,41,
O=C(CSc1ncccn1)NNC(=O)c1ccccc1,7,-4,-3,7,·,
Cc1cc(C(=O)Nc2ccc(N3CCCC3)c(Cl)c2)ccc1[N+](=O)[O-],67*,1,-6,-13,2,
CC(C)(C)S(=O)N1Cc2cc(C(=O)NCc3ccc4c(c3)OCO4)nc(-c3cccc(-c4ccccc4)c3)c2[C@@H]1CCO (stereo not given in full),·,·,·,-176,·,
COC(=O)c1oc2c(c1C)C(=O)CC(C)(C)C2,13,-10,1,0,·,
CC(NC(N)=O)C(=O)Nc1ccc(Cl)c(S(=O)(=O)Nc2ccc(Cl)cc2)c1 (stereo not given),-18,-6,-16,4,·,
COc1ccc(C(=O)Nc2cc(Cl)ccc2C(=O)O)cc1,105*,6,-13,31,51*,Diaphorase 10uM=45;Diaph ctr 30uM=47
COc1ccc(C)cc1Nc1nc(-c2c[nH]c3ccccc23)cs1,60*,-4,0,-8,-8,
COC(=O)/C(=C\Nc1ccc(Cl)cc1Cl)NC(=O)c1ccc(OC)cc1,15,-1,-7,7,·,
O=C(O)CNC(=O)C(c1ccccc1)c1ccccc1,-1,-1,-12,-1,·,
Nc1nnc(-c2ccccc2Cl)s1,22,2,7,16,·,
COc1cccc(C(=O)Nc2nnc(S(=O)(=O)N(C)Cc3ccccc3)s2)c1,88*,10,2,-95,77*,Diaphorase 10uM=62*;Diaph ctr 30uM=39
CCC(c1ccc(O)c(O)c1)C(CC)c1ccc(O)c(O)c1 (stereo not given),78*,6,·,-9,57*,Diaphorase 10uM=8;Diaph ctr 30uM=3
O=C(O)c1cccc(N2C(=O)C=CC2=O)c1,76*,·,·,5,76*,Diaphorase 10uM=14;Diaph ctr 30uM=13
Nc1ccccc1N=c1ssnc1Cl,59,-3,21,9,·,
SMILES,PfG6PD inh,HKDC1 inhibitor,M18AAP inhibitor,Neddyl block,PfGluPho conf,others
COC(=O)/C(=C/c1ccco1)NC(=O)c1ccc(Br)o1,1,-6,-1,1,·,
CCOc1ccccc1C=NNC(=O)CCCCC(=O)NN=Cc1ccccc1OCC,125*,-3,·,4,78*,Diaphorase 10uM=41;Diaph ctr 30uM=54*
Cc1ccc(Cc2c(-c3ccc(Br)cc3)nc3ccc(Br)cn23)cc1,67*,·,·,i,-9,
O=C(N/N=C/c1ccc(N2CCOCC2)o1)c1cccc([N+](=O)[O-])c1,70*,17,23,-29,-21,
O=S(=O)(NN1CCOCC1)c1cc(Cl)cc(Cl)c1O,0,0,-7,12,·,
COc1ccc(-n2nc(C(=O)NCC(=O)Nc3ccc(F)cc3)c3ccccc3c2=O)cc1,-17,-5,0,-271,·,
CCc1c(C)c(C#N)c2nc3ccccc3n2c1NCCN(C)C,0,-11,0,38,·,
Cc1cc(=O)[nH]c(N/N=C/c2ccccn2)n1,-30,10,-10,-4,·,
Cc1ccc(S(=O)(=O)N(C(=N)N)c2nc(N(C)C)nc(N(C)C)n2)cc1,·,·,-2,9,·,
Cc1ccc(/C=C/C(=O)OCC(=O)c2ccc3c(c2)NC(=O)CO3)o1,71*,-4,·,-19,-9,
CC1CCN(C(=S)c2ccc(O)cc2)CC1,7,-5,9,13,·,
CCN1C(=O)c2cccc3c(S(=O)(=O)N4CCNCC4)ccc1c23,31,13,·,·,·,
CC1=CC(C)(C)Nc2ccc(OC(=O)CN3C(=O)CCC3=O)cc21,62*,22,2,21,52*,Diaphorase 10uM=40;Diaph ctr 30uM=3
COc1cc(NC(=O)CCc2nnc3ccc(N4CCCCC4)nn23)cc(OC)c1OC,27,3,4,-2,·,
CCn1c(SCC(=O)c2cc(C)n(-c3ccc(C(=O)OC)cc3)c2C)nnc1-c1cccnc1,90*,0,6,3,37,
O=C(COC(=O)CNC(=O)c1ccc(Cl)c([N+](=O)[O-])c1)NNC(=O)c1ccccc1F,1,1,·,-13,·,
COC(=O)c1ccc(/C=C/c2ccc3cccc(OC)c3n2)cc1,74*,10,3,39,26,
C[n+]1cccc2cccc([O-])c21,82*,26,11,55*,9,
O=C(N/N=C/c1cccc(Oc2ccccc2)c1)c1ccccc1Br,89*,19,-4,-8,32,
COc1ccccc1NC(=O)c1ccc(NC(=O)COC(=O)c2cccnc2Cl)cc1,3,-4,·,-4,·,
Nc1n[nH]c(=S)n1/N=C1/C(=O)Nc2ccccc21,73*,-6,32*,-45,47,
O=C(Nc1ccccc1)N(O)c1ccc(Cl)cc1,87*,0,-16,-1,35,
